Bounds are passed on as bounds.

In data set [1] the test system is Cryptosporidium parvum. As to the kind of experiment: Antiparasitic activity against Cryptosporidium parvum SPL infected in human HCT8 cells incubated for 48 hrs by FITC/DAPI staining based fluorescence assay. To be noted: HCT-8, 48 h. It counts as functional, organism-based. An outline of the steps: (§1)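 HCT-8 cells seeded at 2750 cells/well and dosed 24 h later with pure compounds (11-point 1:3 serial dilution, final top 25 μM), then infected with excysted oocysts at 3125 oocysts/well. Incubated 48 h at 37 °C, 5% CO2, then fixed in 4% paraformaldehyde. Parasites stained with FITC-Vicia villosa lectin and host nuclei with DAPI, imaged at 10×. Parasite spot counts and host nuclei counts taken relative to DMSO-treated wells.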

A further data set deals with HCT-8. Briefly: Cytotoxicity against human HCT8 cells. It is filed as cell-based. An outline of the steps:
as §1

Data set [2] relates to Cryptosporidium parvum. As to the kind of experiment: Antiparasitic activity against Cryptosporidium parvum BGF infected in human HCT8 cells incubated for 48 hrs by FITC/DAPI staining based fluorescence assay. It is filed as functional, organism-based. To be noted: HCT-8, 48 h. A digest of the protocol:
as §1

The nature of data set [3]: Cytotoxicity against human HEK293T cells assessed as decrease in cell viability after 72 hrs by CellTiter-Glo reagent based luminescence assay. The arrangement: species or system HEK-293T. An outline of the steps:
(§2)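 Compounds prespotted as a 1:3 dilution series, top 40 μM. Cells seeded at 375 cells/well for HEK293T and 700 cells/well for HepG2, then incubated 72 h at 37 °C, 5% CO2. Viability read as CellTiter-Glo luminescence, normalized to DMSO- and puromycin-treated wells. CC50 obtained from a four-parameter nonlinear regression fit.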
(ATP-based viability assays read luminescence as a measure of living cells.)

Data set [4] is described as follows: Cytotoxicity against human HepG2 cells assessed as decrease in cell viability after 72 hrs by CellTiter-Glo reagent based luminescence assay. A digest of the protocol: as §2

Turning to `O=c1[nH]c(=O)n([C@H]2C[C@H](O)[C@@H](CO)O2)cc1F` [FLOXURIDINE], the concentration giving a half-maximal response (EC50) – broadly, the concentration that produces a half-maximal response – in the data set on Cryptosporidium parvum [1] is 5 nM; in the data set with HCT-8, 0.015 to 0.038 µM; in the data set with Cryptosporidium parvum [2], 9.6 nM. In addition, the CC50 – broadly, the concentration at which the toxic effect on the cells reaches its halfway point – at 72 h in data set [3] was 0.0084 µM; in data set [4] it was 0.0076 µM.

Take `CC(=O)Oc1ccccc1C(=O)Nc1ncc([N+](=O)[O-])s1` [NITAZOXANIDE]: the EC50 with Cryptosporidium parvum [1] is 2300 nM; with HCT-8 it was greater than 25 µM; in the data set on Cryptosporidium parvum [2], 2900 nM. In addition, the half-maximal cytotoxic concentration (CC50) at 72 h in data set [3] and in data set [4] was greater than 40 µM each time.

In the case of `COC(=O)[C@H]1O[C@@H]2C[C@H]3O[C@@H](n4cnc5c(N)ncnc54)[C@H](O)[C@H]3O[C@@]2(O)[C@@H](O)[C@@H]1O`, the EC50 with Cryptosporidium parvum [1] is 24000 nM; in the data set on HCT-8, greater than 25 µM; with Cryptosporidium parvum [2], 18000 nM. The cytotoxic concentration (CC50) at 72 h in data set [3] and in data set [4] was greater than 40 µM each time.

Regarding `COc1ccc(C[C@H](N)C(=O)N[C@H]2[C@@H](O)[C@H](n3cnc4c(N(C)C)ncnc43)O[C@@H]2CO)cc1` [PUROMYCIN], the EC50 is 600 nM in the data set with Cryptosporidium parvum [1], 6.1 to 7 µM in the data set with HCT-8 and 550 nM with Cryptosporidium parvum [2]. The figures for the cytotoxic concentration (CC50) at 72 h in data set [3] and in data set [4] were 0.42 µM and 0.83 µM, respectively.

Consider `C/C=C(\CO)C(=O)O[C@@H]1[C@@H](C(=O)OC)O[C@@H]2C[C@H]3O[C@@H](n4cnc5c(N)ncnc54)[C@H](OC)[C@H]3O[C@@]2(O)[C@@H]1O`, for which the EC50 in the data set with Cryptosporidium parvum [1] is 170 nM; in the data set with HCT-8, 0.14 to 0.18 µM; in the data set with Cryptosporidium parvum [2], 150 nM. The cytotoxic concentration (CC50) at 72 h in data set [3] was greater than 40 µM; in data set [4], 24 µM.

In the case of `C/C=C(\C)C(=O)O[C@H]1[C@H](O)[C@@H](C(=O)OC)O[C@@H]2C[C@H]3O[C@@H](n4cnc5c(N)ncnc54)[C@H](O)[C@H]3O[C@]21O`, the concentration for a half-maximal effect (EC50) in the data set with Cryptosporidium parvum [1] is 2700 nM; with HCT-8, greater than 25 µM; in the data set on Cryptosporidium parvum [2], 2800 nM. Further, the CC50 at 72 h in data set [3] and in data set [4] was greater than 40 µM throughout.

For `COC(=O)[C@H]1O[C@@H]2C[C@H]3O[C@@H](n4cnc5c(N)ncnc54)[C@H](OC)[C@H]3O[C@@]2(O)[C@H](O)[C@@H]1O`, the EC50 was greater than 25000 nM in the data set on Cryptosporidium parvum [1], greater than 25 µM with HCT-8 and greater than 25000 nM in the data set with Cryptosporidium parvum [2]. Besides, the CC50 at 72 h in data set [3] and in data set [4] was greater than 40 µM throughout.

As for `COC(=O)[C@H]1O[C@@H]2C[C@H]3O[C@@H](n4cnc5c(N)ncnc54)[C@H](OC)[C@H]3O[C@@]2(O)[C@@H](O)[C@@H]1O`, the 50% effective concentration (EC50) with Cryptosporidium parvum [1] is 11000 nM; with HCT-8, greater than 25 µM; with Cryptosporidium parvum [2], 8800 nM. In addition, the cytotoxic concentration (CC50) at 72 h in data set [3] and in data set [4] was greater than 40 µM throughout.

Take `C/C=C(\CO)C(=O)O[C@H]1[C@H](O)[C@@H](C(=O)OC)O[C@@H]2C[C@H]3O[C@@H](n4cnc5c(N)ncnc54)[C@H](OC)[C@H]3O[C@]21O`: the results for the half-maximal effective concentration (EC50) with Cryptosporidium parvum [1], with HCT-8 and in the data set on Cryptosporidium parvum [2] were 16000 nM, greater than 25 µM and 21000 nM, respectively. Moreover, the 50% cytotoxic concentration (CC50) at 72 h in data set [3] and in data set [4] was greater than 40 µM in each case.

Source of the values: ChEMBL document CHEMBL4251668, “Herbicidins from Streptomyces sp. CB01388 Showing Anti- Cryptosporidium Activity” (J Nat Prod, 2018).
